# Source: PubChem (several laboratories)
# Compounds with a hit are over-represented: about 0.99% of the library has one in this group of screens.
# ABCB1 block – ABCB1 efflux pump inhibitors, primary screen, cell-based, multiplex, flow cytometry, ABCG2 counter-screen; CCRF-Adr cells, JC-1 efflux; inhibition, % at 6.6 µM; actives 0.067% (n = 190,000); AID 1326, 2008; ATP-dependent translocase ABCB1 (Homo sapiens), P08183; in the data active = inhibition above about 40%;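 also: 0% = vehicle and 100% = reference inhibitor; higher value means more JC-1 retained so stronger ABCB1 efflux block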
# Insulin prom up – insulin promoter activators in MIN6 cells, imaging, high-content screening, mouse beta cells; MIN6 insulin promoter-GFP reporter; stronger effect = higher value; z-score at 5 µM; actives 0.3% (n = 190,000);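 active = z-score above 3 at 5 µM with at least 500 cells counted in the well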
# DDE Tn6 FP inh – inhibitors of Tn6 peptide binding to fibrin DD(E), primary screen, biochemical, fluorescence polarization, human fibrin, Tn6 probe. Fibrin DD(E) TRITC-Tn6 fluorescence polarization displacement. inhibition, % at 8.3 µM. AID 720509, 2013. actives 0.21% (n = 370,000). Fibrinogen beta chain (Homo sapiens), P02675;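 active = inhibition above a per-campaign cutoff: mean of compounds within control limits plus 3 SD, cut at about 15% in these data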;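 also: 0% = median of all compound wells on the plate and 100% = blocking peptide control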
# Target sequence (P02675 whole entry, looked up): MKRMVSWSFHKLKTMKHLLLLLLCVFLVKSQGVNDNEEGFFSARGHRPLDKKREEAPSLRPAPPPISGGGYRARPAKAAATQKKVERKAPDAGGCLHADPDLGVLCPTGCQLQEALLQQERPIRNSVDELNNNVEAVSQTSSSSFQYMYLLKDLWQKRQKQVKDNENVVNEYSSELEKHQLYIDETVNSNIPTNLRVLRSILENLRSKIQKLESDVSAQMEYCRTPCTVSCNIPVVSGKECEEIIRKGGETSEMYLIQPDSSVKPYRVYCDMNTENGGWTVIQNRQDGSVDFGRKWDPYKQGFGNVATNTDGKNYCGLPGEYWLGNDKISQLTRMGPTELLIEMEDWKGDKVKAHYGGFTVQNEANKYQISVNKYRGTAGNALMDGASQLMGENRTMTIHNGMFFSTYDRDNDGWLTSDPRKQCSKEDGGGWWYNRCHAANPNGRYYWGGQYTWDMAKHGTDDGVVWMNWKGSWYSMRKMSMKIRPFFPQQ
# DDE Tn7 FP inh – inhibitors of Tn7 peptide binding to fibrin DD(E), primary screen, biochemical, fluorescence polarization, human fibrin, Tn7 probe | Fibrinogen beta chain (Homo sapiens), P02675 | FP displacement of FITC-Tn7 peptide from fibrin DD(E); 0% = median of compound wells per plate | inhibition, % at 8.3 µM | actives 0.13% (n = 370,000);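 active = inhibition above the mean of compounds falling within the control limits plus 3 SD of them, cut at about 14% in these data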;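 also: 0% = plate median of compound wells and 100% = 10 µM Aha-Tn7 peptide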
#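 Test system: human clot-derived fibrin DD(E) complex / Quantity: 2 µM final DD(E) protein / Incubation: 10 min plus 3 h, room temperature / Measured by: fluorescence polarization / Benchmarks: high control of 10 µM Aha-Tn7 peptide / Replicates: singlicate testing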
# ABCG2 block – ABCG2 efflux pump inhibitors, primary screen, multiplex with ABCB1, IgMXP3 cells, flow cytometry; actives 0.1% (n = 190,000); inhibition, % at 6.6 µM; Broad substrate specificity ATP-binding cassette transporter ABCG2 (Homo sapiens), Q9UNQ0; JC-1 efflux; AID 1325, 2008;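 active = inhibition above 80%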;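 also: 0% = DMSO and 100% = nicardipine control wells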
#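 Assay system – ABCG2 IgMXP3 and barcoded ABCB1 CCRF-Adr cell mix · Input – 3 million cells/mL in well · Reagent – JC-1 fluorescent substrate · Compound – single test compound dose, 6.6 µM final · Timing – 10 min exposure at 25 °C with rotation, no wash · Detection – flow cytometry of retained JC-1 fluorescence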
# GRK2 inh – compounds blocking aptamer binding on GRK2 – biochemical, human GRK2, bead flow cytometry, HTS, primary screen; Beta-adrenergic receptor kinase 1 (Homo sapiens), P25098; FAM-aptamer displacement from GRK2; inhibition of aptamer binding, % at 10 µM; actives 0.59% (n = 330,000); AID 488847, 2010;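 active = inhibition of aptamer binding above 40%, roughly 3 SD of noise, on plates passing a quality check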;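 also: median bead fluorescence of bound FAM aptamer so fluorescent compounds give negative values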
# * marks the source's active call; other numbers are inactive results; x = no result shown; + = active, no number.
SMILES,ABCB1 block,Insulin prom up,DDE Tn6 FP inh,DDE Tn7 FP inh,ABCG2 block,GRK2 inh
COCCCNC(=O)/C(C#N)=C/c1ccc(OCC(=O)O)c(OC)c1,-0.2,x,5.7,2.6,-5.4,44.0*
CC(=O)Nc1ccc(S(=O)(=O)N2CCN(C(=O)C(=O)c3cccc(C(F)(F)F)c3)CC2)cc1,x,x,-0.1,0.1,x,x
CCCOc1ccc(-c2nn(-c3ccccc3)cc2/C=C2\SC(=S)N(C3CCS(=O)(=O)C3)C2=O)cc1 (centres undefined),0.3,4.83*,-3.8,-2.6,3.1,11.0
COC(=O)[C@]12C[C@H](CC(=O)N3CCOCC3)C(=O)N(CCc3ccc(OC)c(OC)c3)C1=C[C@H](COCc1ccccc1)O[C@@H]2C,x,x,5.6,-3.0,x,x
Cc1cc(C(=O)Nc2cccc(-c3ccc(N4CCOCC4)nn3)c2)ccc1[N+](=O)[O-],x,x,-2.2,-0.1,x,0.0
COc1ccc(S(=O)(=O)CCC(=O)Nc2c(C)cccc2C)cc1,x,x,-4.4,3.1,x,6.0
Cc1nnc(C)n1N=Cc1ccc(O)cc1O,x,x,-6.4,-2.3,x,x
O=C(Cc1ccc(Cl)c(Cl)c1)Nc1ccc(S(=O)(=O)Nc2ncccn2)cc1,x,x,-9.6,4.2,x,2.0
CC1=Nc2ccccc2/C1=C/c1sc(=S)n(-c2cccc(C(=O)O)c2)c1O,0.1,3.2*,-5.3,-33.8,-2.9,x
Cc1ccccc1OCC(=O)OC1CCN(C)CC1,0.0,8.59*,1.6,-0.7,1.5,0.0
Cc1cccc(NC(=O)CNC(=O)c2cccc(-n3cccc3)c2)c1C,x,x,0.1,1.7,x,50.0*
FC(F)(F)c1cnc(Oc2ccccc2-c2nnco2)c(Cl)c1,0.5,0.2,2.8,-1.8,1.1,58.0*
OC1(c2cn(Cc3ccccc3)nn2)CCCCC1,0.5,5.88*,7.7,0.6,1.1,0.0
CCCNC(=O)N1CCC(C(=O)c2ccc(Cl)cc2)CC1,0.3,3.79*,-2.7,5.5,2.5,0.0
CCOC(=O)[C@]12CCCC=C1N(CCCOC)C(=O)[C@@H]2CC(=O)NCc1cccs1,x,x,2.3,3.2,x,x
C=CCN1[C@H](C#N)[C@@H](c2ccc(C#Cc3cccnc3)cc2)[C@H]1CO,x,x,-8.6,-0.6,x,x
O=C1CCC(=O)N1OCCCCOc1ccccc1,0.7,x,4.4,3.1,6.0,42.0*
CC1=CCC(C(=O)O)C(C(=O)NC2CCCCC2)C1 (centres undefined),x,x,-6.5,-0.3,x,89.0*
CC1=C(C(=O)OC(C)C)C(c2ccccc2Cl)CC(=O)N1 (centres undefined),0.2,0.44,-6.8,1.9,0.1,3.0
CC(=O)c1ccc(OCCCC(=O)Nc2cccc(S(=O)(=O)N3CCCCCC3)c2)cc1,x,x,-0.1,-7.9,x,0.0
C=Cc1c(C)c2cc3[nH]c(cc4nc(cc5nc(cc1[nH]2)C(C)=C5CCC(=O)O)C(CCC(=O)O)=C4C)c(C)c3C=C,x,x,31.1*,-0.7,x,6.0
C[N+]1(C)[C@H]2CC[C@H]1CC(OC(=O)C(O)c1ccccc1)C2 (some centres undefined),x,x,0.3,1.3,x,x
O=C(COc1ccc(Cl)cc1)NCc1nnc(SCC(=O)NC2CCCCC2)o1,1.0,3.28*,-4.8,-7.7,19.2,0.0
c1ccc(-n2ncc3c(N4CCN(c5ccccn5)CC4)nc(N4CCCCCC4)nc32)cc1,0.7,4.11*,-0.5,-3.9,3.9,0.0
COc1ccc(-c2csc3ncnc(N4CCN(c5ccccc5O)CC4)c23)cc1,x,x,x,x,x,3.0
SMILES,ABCB1 block,Insulin prom up,DDE Tn6 FP inh,DDE Tn7 FP inh,ABCG2 block,GRK2 inh
COc1cc2c(cc1NC(=O)CN1CCN(S(=O)(=O)c3ccccc3F)CC1)oc1ccccc12,0.4,3.63*,10.9,-1.6,2.2,0.0
Cc1cccc(C)c1OCC(=O)N/N=C/c1ccncc1,0.4,x,-2.1,0.4,13.9,42.0*
Cc1ccccc1-n1ncc2c(SCC(=O)NCc3cccs3)ncnc21,0.1,3.57*,-0.3,-1.5,1.7,2.0
CC(=O)C1=C(C)Nc2ncnn2C1c1ccc(Cl)cc1Cl (centres undefined),-0.2,3.45*,-0.2,-1.8,13.0,0.0
O=C(c1cc([N+](=O)[O-])ccc1N1CCCCC1)N1CCCC1,1.5,0.58,1.3,6.5,3.9,0.0
Cc1ccc(C)c(OCCn2c(=O)c3c(ncn3C3CCCC3)n(Cc3ccccc3)c2=O)c1,36.9,-0.12,0.4,-4.1,84.0*,0.0
O=C(CSc1n[nH]c(=O)n1C1CC1)Nc1ccccc1,x,x,-9.6,4.2,x,2.0
COc1cccc2c1C(=O)c1c(O)c3c(c(O)c1C2=O)C[C@@](O)(C(=O)CO)C[C@@H]3O[C@H]1C[C@H](N)[C@H](O)[C@H](C)O1,x,x,+,18.7*,x,27.0
Cc1cc(C)cc(OCCCN2CCC(C(O)(c3ccccc3)c3ccccc3)CC2)c1,x,x,2.2,-2.8,x,x
COc1cccc(/C=N/NC(=O)CSc2ccccc2C)c1O,0.1,-0.13,-1.7,0.7,15.8,0.0
CC(=O)[C@@]1(O)Cc2c(O)c3c(c(O)c2[C@H](O[C@H]2C[C@H](N)[C@H](O)[C@H](C)O2)C1)C(=O)c1ccccc1C3=O,x,x,197.8*,51.3*,x,x
CCOc1ccc(NC(=O)C2CCCN(S(=O)(=O)c3ccc4c(c3)C(C)(C)C(=O)N4C)C2)cc1 (centres undefined),x,x,-0.7,0.2,x,x
Nc1nc(-c2ccc(Cl)cc2)c(N=Nc2ccc(S(=O)(=O)N3CCOCC3)cc2)s1,-2.8,3.8*,8.7,1.6,-27.2,3.0
CCOC(=O)c1cccc(NC(=O)CN(C)S(=O)(=O)c2ccc(Cl)s2)c1,x,x,-1.3,5.4,x,x
COC(=O)C1CN(Cc2ccc(OC)cc2)CCS(=O)(=O)N1Cc1cn(Cc2ccc(Cl)cc2)nn1 (centres undefined),x,x,-9.2,7.2,x,x
CCCCCN(C(=O)CCC(=O)OCc1ccccc1C(F)(F)F)c1c(N)n(CCCC)c(=O)[nH]c1=O,x,x,7.4,-2.5,x,47.0*
C=CC[C@@H]1NN2C(=O)[C@@H](CCCC)[C@@H]3c4ccccc4C=NN3[C@@H]2c2ccccc21,x,x,5.6,1.0,x,x
CCOc1ccccc1C(=O)Nc1cc(OC)ccc1OC,2.9,-0.29,-7.4,-12.2,100.0*,2.0
C=C(C)C(=O)Nc1cccc(C2=NOC3(C2)C[C@@H](C(N)=O)N(C(=O)/C(C)=C/C)C3)c1 (some centres undefined),x,0.22,0.9,0.4,x,94.0*
CCCOP(=O)(OCCC)C(NC(=O)C(C)(C)C)c1ccccc1 (centres undefined),0.0,-0.19,-6.8,4.0,-9.0,0.0
